{"source": "ChEMBL document CHEMBL4118168", "about": "“Synthesis and structure-activity relationship studies of MI-2 analogues as MALT1 inhibitors” (Bioorg Med Chem, 2018)", "note": "Active and inactive are the calls of the source. No cut-off for these calls is given here."}
{"system": "Toledo", "assay": "Antiproliferative activity against human Toledo cells after 48 hrs by CCK8 assay", "format": "functional, cell-based", "units": {"IC50": "nM"}}
{"smiles": "COCCOc1nc(-c2ccc(Cl)c(Cl)c2)n(-c2ccc(NC(=O)CCl)cc2)n1", "IC50": 800}
{"smiles": "O=C(CCl)Nc1ccc(-n2nc(OCCc3cn(-c4ccccc4)nn3)nc2-c2ccc(Cl)c(Cl)c2)cc1", "IC50": 380}
{"smiles": "COCCOc1nc(-c2ccc(Cl)cc2)n(-c2ccc(NC(=O)CCl)cc2)n1", "IC50": 1720}
{"smiles": "O=C(CCl)Nc1ccc(-n2nc(OCCN3CCOCC3)nc2-c2ccc(Cl)c(Cl)c2)cc1", "IC50": 470}
{"biological_target": "T1, Mucosa-associated lymphoid tissue lymphoma translocation protein 1 (Homo sapiens) (UniProt Q9UDY8)", "T1 sequence (whole entry)": "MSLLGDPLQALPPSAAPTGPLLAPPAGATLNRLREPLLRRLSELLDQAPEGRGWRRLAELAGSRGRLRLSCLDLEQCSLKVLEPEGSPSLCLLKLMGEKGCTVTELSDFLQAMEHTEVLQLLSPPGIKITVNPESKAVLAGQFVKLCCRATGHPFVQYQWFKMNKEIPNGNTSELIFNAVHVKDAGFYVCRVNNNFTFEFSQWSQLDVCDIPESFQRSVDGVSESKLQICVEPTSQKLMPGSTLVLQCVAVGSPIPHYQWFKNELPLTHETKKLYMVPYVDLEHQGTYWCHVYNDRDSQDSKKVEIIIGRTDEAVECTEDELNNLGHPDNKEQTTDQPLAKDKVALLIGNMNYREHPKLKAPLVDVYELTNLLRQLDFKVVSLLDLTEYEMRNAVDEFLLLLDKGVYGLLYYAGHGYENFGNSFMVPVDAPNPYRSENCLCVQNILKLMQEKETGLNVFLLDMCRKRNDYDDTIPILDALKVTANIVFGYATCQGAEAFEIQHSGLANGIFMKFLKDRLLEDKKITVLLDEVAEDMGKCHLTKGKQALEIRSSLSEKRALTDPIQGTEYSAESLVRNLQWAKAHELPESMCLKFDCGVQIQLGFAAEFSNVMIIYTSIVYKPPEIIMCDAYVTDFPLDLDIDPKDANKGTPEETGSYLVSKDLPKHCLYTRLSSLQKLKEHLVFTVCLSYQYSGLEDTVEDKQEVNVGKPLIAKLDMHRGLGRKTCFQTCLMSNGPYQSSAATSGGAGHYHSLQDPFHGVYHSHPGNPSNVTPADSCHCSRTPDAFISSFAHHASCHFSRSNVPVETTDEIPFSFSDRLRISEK", "assay": "Inhibition of MALT1 in PMA/ionomycin-stimulated human Jurkat T cells assessed as reduction in RelB cleavage at 2 uM pretreated for 4 hrs followed by 1 hr incubation with protease inhibitor MG132 and subsequent PMA/ionomycin-stimulation measured after 1 hr by Western blot analysis", "format": "cell-based", "how_it_was_run": "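Jurkat T cells in RPMI 1640 with 10% FBS, seeded at 9×10^5 cells/well, treated with compound or DMSO for 4 h, then 1 h with MG132 (10 μM), then stimulated with PMA. RelB cleavage as the read-out of MALT1 activity, detected by Western blot.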"}
{"smiles": "O=C(CCl)Nc1ccc(-n2nc(OCCCO)nc2-c2ccc(Cl)c(Cl)c2)cc1", "inhibition": "Active"}
{"smiles": "O=C(CCl)Nc1ccc(-n2nc(OCC(O)CO)nc2-c2ccc(Cl)c(Cl)c2)cc1", "note": "(stereo not given)", "inhibition": "Active"}
{"smiles": "COCCOCCOc1nc(-c2ccc(Cl)c(Cl)c2)n(-c2ccc(NC(=O)CCl)cc2)n1", "inhibition": "Active"}
{"smiles": "COCCOc1nc(-c2ccc(NC(=O)CCl)cc2)n(-c2ccc(Cl)c(Cl)c2)n1", "inhibition": "Active"}
{"smiles": "O=C(CCl)Nc1ccc(-n2nc(OCCc3cn(-c4ccccc4)nn3)nc2-c2ccc(Cl)c(Cl)c2)cc1", "inhibition": "Active"}
{"smiles": "COCC(C)Oc1nc(-c2ccc(Cl)c(Cl)c2)n(-c2ccc(NC(=O)CCl)cc2)n1", "note": "(stereo not given)", "inhibition": "Active"}
